# Measured values collected from several papers.
# Protocols differ between the studies behind these lines.
# Target: Tyrosine-protein kinase Fer (FER, Homo sapiens, UniProt P16591)
Structure (SMILES),test,conditions,endpoint,value
Cn1cc(-c2cc(F)cc(N3CCn4c(cc5c4CCCC5)C3=O)c2CO)cc(Nc2ccc(N3CCN(C4COC4)CC3)cn2)c1=O,"enzyme activity, inhibitor",0.1 µM,inhibition,10%
CCn1cnc2c(Nc3cccc(Cl)c3)nc(N[C@H]3CCCC[C@H]3N)nc21,"enzyme activity, inhibitor",0.5 µM,remaining activity,86.8%
Nc1ncc(-c2nc(N3CCOCC3)nc(N3CCOCC3)n2)c(C(F)F)n1,"binding, competition with immobilised ligand",10 µM,remaining binding,67%
CC(C)(C)c1cc(C=C(C#N)C#N)cc(Br)c1O,"enzyme activity, inhibitor",0.5 µM,remaining activity,100%
COc1ncccc1-c1cnn2ccc(N3CCN(C(=O)OC(C)C)CC3)nc12,"binding, competition with immobilised ligand",1 µM,remaining binding,100%
C#Cc1n[nH]c2c(-c3cn([C@@H](C)c4ccccn4)c(=O)[nH]c3=O)cc(F)cc12,"enzyme activity, inhibitor",0.1 µM,inhibition,3.7%
Cn1cncc1[C@@](O)(COc1ccc(C#N)cc1-c1ccc(OC(F)(F)F)cc1)c1ccc(C#N)cc1,"cell-free assay, competition with immobilised ligand",1 µM,remaining binding,100%
Cn1cc(-c2cccc(N3CCc4c(sc5c4CC(C)(C)C5)C3=O)c2CO)cc(Nc2ccncn2)c1=O,"enzyme activity, inhibitor",1 µM,inhibition,9%
Cc1nn(C)cc1-c1nc2c(N3CCN(Cc4ccc(Cl)cc4)CC3)c(Cl)cnc2[nH]1,"binding, competition with immobilised ligand",1 µM,remaining binding,100%
C#Cc1n[nH]c2c(-c3cn([C@@H](C)c4ccccc4)c(=O)[nH]c3=O)cc(F)cc12,"enzyme activity, inhibitor",0.1 µM,inhibition,1.5%
COc1cc(Nc2ncc(F)c(Nc3ccc4c(n3)NC(=O)C(C)(C)O4)n2)cc(OC)c1OC,"binding, competition with immobilised ligand",10 µM,inhibition,78%
